The text below walks through data of ChEMBL document CHEMBL1141656, “N-{[(6-substituted-1,3-benzothiazole-2-yl)amino]carbonothioyl}-2/4-substituted benzamides: synthesis and pharmacological evaluation” (Eur J Med Chem, 2008).

Series [1] relates to Mus musculus. Nature of the series: Anticonvulsant activity in ip dosed CF1 albino mouse assessed as minimum effective dose after 4 hrs by MES screen test. The series is classed as functional. The method in brief:
(§1)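 Mice given test compounds i.p. at 30, 100 and 300 mg/kg (one to four mice per dose), suspended in 1% Tween 80 or 0.5% methylcellulose–water. Maximal electroshock seizure test, read at 0.5 and 4 h after dosing. Value is the lowest dose protecting half or more of the mice.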

In series [2] the test system is Mus musculus. Nature of the series: Anticonvulsant activity in ip dosed CF1 albino mouse assessed as minimum effective dose after 0.5 hrs by MES screen test. The series is classed as functional. The method in brief: as §1
Series [3] is filed under the species Rattus norvegicus. Briefly: Hepatotoxicity in Sprague-Dawley rat assessed as presence of normal hepatic parenchyma with portal triad and central vein by histopathological study. The note with it: in vivo. The series is classed as toxicity, organism-based. The procedure, abridged: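 Rats were dosed chronically and sacrificed under light ether anesthesia 24 h after the last dose. Livers were removed, washed in normal saline and embedded in paraffin. Sections 5–6 thick were cut, stained with haematoxylin and eosin, and examined microscopically.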

The subject of series [4] is Rattus norvegicus. Nature of the series: Antidepressant activity in Wistar rat assessed as mean average immobility time during 5 mins of test period at 30 mg/kg, po after 30 mins by forced-swimming test. The series is classed as functional.
The species entered for series [5] is Mus musculus. Nature of the series: Neurotoxicity in CF1 albino mouse after 0.5 hrs by rotarod test. The series is classed as toxicity, organism-based. The settings on record: in vivo. On the technique in general: The rotarod test checks motor coordination on a turning rod.
Series [6] has as its system Rattus norvegicus. Briefly: Hepatotoxicity in Sprague-Dawley rat assessed as total protein level per 100 ml of blood at 30 mg/kg, po after 15 days. The series is classed as toxicity, organism-based. Further details: dose 30 mg/kg, route oral; call rule not given here. The note with it: in vivo, 360 h. The procedure, abridged: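 Rats given 30 mg/kg/day p.o. in methylcellulose for two weeks, then anesthetized with ether. Blood was collected from the liver. SGOT, SGPT, alkaline phosphatase, total protein and albumin were measured by reported methods.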

The subject of series [7] is Mus musculus. Nature of the series: Anticonvulsant activity in ip dosed CF1 albino mouse assessed as minimum effective dose after 4 hrs by scPTZ test. Type of series: functional. The method in brief:
(§2)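 Mice dosed i.p. at 30, 100 and 300 mg/kg in 1% Tween 80 or 0.5% methylcellulose–water, then challenged 0.5 and 4 h later. PTZ in 0.9% NaCl was injected s.c. at the posterior midline. Mice were watched for 30 min. Protection meant no clonic spasm lasting at least 5 s. Value is the minimum dose active in half or more of the mice.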

The subject of series [8] is Mus musculus. Briefly: Anticonvulsant activity in ip dosed CF1 albino mouse assessed as minimum effective dose after 0.5 hrs by scPTZ test. The series is classed as functional. The method in brief:
as §2

For series [9], the species on record is Mus musculus. Briefly: Neurotoxicity in CF1 albino mouse after 4 hrs by rotarod test. Type of series: toxicity, organism-based. The note with it: in vivo.

Regarding `CNCCC(Oc1ccc(C(F)(F)F)cc1)c1ccccc1` (stereo not drawn) [FLUOXETINE], the values for the Activity in the series on Mus musculus [1] and in the series on Mus musculus [2] were 14.2 mg/kg and 29.6 mg/kg, respectively.

Consider `COc1ccc(C(=O)NC(=S)Nc2nc3ccc(C)cc3s2)cc1`, for which the Activity entry in the series listed under Rattus norvegicus [3] is “Non-toxic”; in the series with Mus musculus [1], 300 mg/kg; in the series on Rattus norvegicus [4] it was 10.2 s; in the series with Mus musculus [2], 300 mg/kg.

On to `O=C(NC(=S)Nc1nc2ccc(F)cc2s1)c1ccccc1`, for which the Activity entry in the series filed under Mus musculus [5] is “Not Active”; in the series filed under Rattus norvegicus [3] it was “Non-toxic”; with Rattus norvegicus [6], 1.8 g; in the series on Mus musculus [1] it was 30 mg/kg; in the series with Mus musculus [7] it was 100 mg/kg; in the series with Mus musculus [8], 30 mg/kg. The Activity in the series on Rattus norvegicus [4] was 24 s; in the series with Mus musculus [2] it was 30 mg/kg; in the series listed under Mus musculus [9], “Not Active”.

As for `COc1ccc(C(=O)NC(=S)Nc2nc3ccc(Cl)cc3s2)cc1`, the Activity entry in the series filed under Mus musculus [5] is “Not Active”; in the series filed under Rattus norvegicus [3], “Non-toxic”; in the series with Rattus norvegicus [6], 1.79 g; with Mus musculus [1], 30 mg/kg; in the series with Mus musculus [7], 100 mg/kg; with Mus musculus [8] it was 30 mg/kg. Moreover, the Activity in the series on Rattus norvegicus [4] is 34.2 s; in the series on Mus musculus [2], 30 mg/kg; in the series listed under Mus musculus [9], “Not Active”.

For the molecule `COc1ccc(C(=O)NC(=S)Nc2nc3ccc(OC)cc3s2)cc1`, the Activity entry in the series filed under Rattus norvegicus [3] is “Non-toxic”; in the series with Mus musculus [1], 300 mg/kg; in the series on Mus musculus [7] it was 300 mg/kg; with Mus musculus [8] it was 300 mg/kg; in the series with Rattus norvegicus [4] it was 16.8 s; with Mus musculus [2], 300 mg/kg.

As for `O=C(NC(=S)Nc1nc2ccc(Cl)cc2s1)c1ccccc1Cl`, the Activity result in the series listed under Rattus norvegicus [3] is “Non-toxic”; in the series with Mus musculus [1] it was 300 mg/kg; with Mus musculus [7], 300 mg/kg; in the series on Mus musculus [8], 300 mg/kg; in the series with Rattus norvegicus [4], 32.6 s; in the series with Mus musculus [2], 300 mg/kg.

For `Cc1ccc2nc(NC(=S)NC(=O)c3ccccc3Cl)sc2c1`, the Activity result in the series filed under Mus musculus [5] is “Not Active”; in the series listed under Rattus norvegicus [3], “Non-toxic”; with Rattus norvegicus [6] it was 1.71 g; in the series with Mus musculus [1], 30 mg/kg; in the series on Mus musculus [7], 30 mg/kg; in the series on Mus musculus [8], 30 mg/kg. Further, the Activity is 40.4 s with Rattus norvegicus [4], 30 mg/kg in the series with Mus musculus [2] and “Not Active” in the series listed under Mus musculus [9].

On to `Cc1ccc2nc(NC(=S)NC(=O)c3ccccc3)sc2c1`, for which the Activity entry was “Non-toxic” in the series listed under Rattus norvegicus [3]; 300 mg/kg with Mus musculus [1]; 300 mg/kg with Mus musculus [7]; 300 mg/kg with Mus musculus [8]; 29 s in the series with Rattus norvegicus [4]; 300 mg/kg in the series on Mus musculus [2].

`COc1ccc(C(=O)NC(=S)Nc2nc3ccc(F)cc3s2)cc1`: the Activity result in the series filed under Rattus norvegicus [3] is recorded as “Non-toxic”; in the series on Rattus norvegicus [4], 31.2 s.

For the molecule `O=C(NC(=S)Nc1nc2ccc([N+](=O)[O-])cc2s1)c1ccccc1`, the Activity entry in the series listed under Rattus norvegicus [3] was “Non-toxic”; with Mus musculus [1], 300 mg/kg; in the series with Mus musculus [7] it was 300 mg/kg; with Mus musculus [8], 300 mg/kg; in the series on Rattus norvegicus [4] it was 14.8 s; with Mus musculus [2], 300 mg/kg.

With `O=C(NC(=S)Nc1nc2ccc(Cl)cc2s1)c1ccccc1`, the Activity result is “Non-toxic” in the series filed under Rattus norvegicus [3]; 300 mg/kg in the series with Mus musculus [1]; 300 mg/kg in the series on Mus musculus [7]; 100 mg/kg in the series on Mus musculus [8]; 29 s in the series with Rattus norvegicus [4]; 300 mg/kg with Mus musculus [2].

With `Cc1ccc2nc(NC(=S)NC(=O)c3ccc(Cl)cc3)sc2c1`, the Activity result in the series filed under Mus musculus [5] was “Not Active”; in the series listed under Rattus norvegicus [3] it was “Non-toxic”; with Rattus norvegicus [6], 1.88 g; with Mus musculus [1], 100 mg/kg; with Mus musculus [7] it was 100 mg/kg; in the series on Mus musculus [8], 100 mg/kg. For the same molecule, the Activity in the series with Rattus norvegicus [4] is 30 s; with Mus musculus [2], 30 mg/kg; in the series filed under Mus musculus [9] it was “Not Active”.

Consider `COc1ccc2nc(NC(=S)NC(=O)c3ccccc3Cl)sc2c1`, for which the Activity result in the series listed under Mus musculus [5] was “Not Active”; in the series listed under Rattus norvegicus [3] it was “Non-toxic”; in the series on Rattus norvegicus [6], 1.98 g; with Mus musculus [1] it was 100 mg/kg; in the series with Mus musculus [7], 100 mg/kg; in the series on Mus musculus [8], 100 mg/kg. The figures for the Activity with Rattus norvegicus [4], in the series with Mus musculus [2] and in the series filed under Mus musculus [9] were 42.6 s, 30 mg/kg and “Not Active”, respectively.

In the case of `NC(=O)N1c2ccccc2C=Cc2ccccc21` [CARBAMAZEPINE], the Activity result in the series listed under Mus musculus [5] was “Not Active”; in the series filed under Rattus norvegicus [3], “Non-toxic”; in the series on Mus musculus [1], 100 mg/kg; with Mus musculus [7], 100 mg/kg; in the series on Mus musculus [8], 100 mg/kg; in the series with Mus musculus [2], 30 mg/kg. For the same molecule, the Activity result in the series listed under Mus musculus [9] is “Not Active”.

Regarding `COc1ccc2nc(NC(=S)NC(=O)c3ccccc3)sc2c1`, the Activity result in the series listed under Rattus norvegicus [3] is “Non-toxic”; in the series with Mus musculus [1] it was 100 mg/kg; in the series with Mus musculus [7] it was 300 mg/kg; with Mus musculus [8], 300 mg/kg; with Rattus norvegicus [4], 19.8 s; in the series on Mus musculus [2], 100 mg/kg.

In the case of `O=C(NC(=S)Nc1nc2ccc(F)cc2s1)c1ccc(Cl)cc1`, the Activity entry in the series listed under Rattus norvegicus [3] is “Non-toxic”; in the series on Mus musculus [1], 300 mg/kg; in the series on Rattus norvegicus [4] it was 24.6 s; with Mus musculus [2] it was 100 mg/kg.

Consider `O=C(NC(=S)Nc1nc2ccc(Cl)cc2s1)c1ccc(Cl)cc1`, for which the Activity entry is “Not Active” in the series filed under Mus musculus [5]; “Non-toxic” in the series listed under Rattus norvegicus [3]; 1.9 g in the series with Rattus norvegicus [6]; 100 mg/kg with Mus musculus [1]; 300 mg/kg with Mus musculus [7]; 100 mg/kg in the series on Mus musculus [8]. In addition, the Activity in the series with Rattus norvegicus [4] was 20.2 s; with Mus musculus [2], 30 mg/kg; in the series filed under Mus musculus [9] it was “Not Active”.

For the molecule `O=C(NC(=S)Nc1nc2ccc(Br)cc2s1)c1ccc(Cl)cc1`, the Activity result in the series listed under Rattus norvegicus [3] was “Non-toxic”; in the series with Mus musculus [1] it was 100 mg/kg; in the series on Mus musculus [7], 300 mg/kg; in the series with Mus musculus [8] it was 300 mg/kg; in the series on Rattus norvegicus [4], 38 s; in the series with Mus musculus [2] it was 100 mg/kg.

For `COc1ccc(C(=O)NC(=S)Nc2nc3ccc([N+](=O)[O-])cc3s2)cc1`, the Activity result is recorded as “Non-toxic” in the series filed under Rattus norvegicus [3] and 27.8 s in the series with Rattus norvegicus [4].

`O=C(NC(=S)Nc1nc2ccc(F)cc2s1)c1ccccc1Cl`: the Activity entry in the series filed under Mus musculus [5] was “Not Active”; in the series filed under Rattus norvegicus [3], “Non-toxic”; with Rattus norvegicus [6], 1.83 g; with Mus musculus [1], 100 mg/kg; in the series on Mus musculus [7], 300 mg/kg; in the series on Mus musculus [8], 100 mg/kg. Besides, the Activity was 25 s in the series on Rattus norvegicus [4], 30 mg/kg in the series with Mus musculus [2] and “Not Active” in the series listed under Mus musculus [9].

As to `COc1ccc2nc(NC(=S)NC(=O)c3ccc(Cl)cc3)sc2c1`, the Activity entry was “Non-toxic” in the series listed under Rattus norvegicus [3]; 300 mg/kg in the series with Mus musculus [1]; 300 mg/kg with Mus musculus [7]; 300 mg/kg with Mus musculus [8]; 43 s with Rattus norvegicus [4]; 300 mg/kg in the series with Mus musculus [2].

As to `O=C(NC(=S)Nc1nc2ccc(Br)cc2s1)c1ccccc1Cl`, the Activity entry in the series filed under Rattus norvegicus [3] was “Non-toxic”; in the series with Mus musculus [1], 300 mg/kg; in the series with Mus musculus [7], 300 mg/kg; with Mus musculus [8], 300 mg/kg; in the series on Rattus norvegicus [4] it was 22.6 s; in the series with Mus musculus [2], 300 mg/kg.

For `O=C1NC(=O)C(c2ccccc2)(c2ccccc2)N1` [PHENYTOIN], the Activity result in the series filed under Mus musculus [5] is “Not Active”; in the series filed under Rattus norvegicus [3] it was “Non-toxic”; in the series on Mus musculus [1] it was 30 mg/kg; in the series on Mus musculus [2], 30 mg/kg; in the series listed under Mus musculus [9], “Not Active”.
